The EternaBench riboswitch data

Test system: MS2 coat protein
Assay: apparent Kd, MS2 coat protein; higher = weaker binding; RNA-MaP array; FMN 200 µM where present
In short: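 On Illumina sequencing-chip clusters, designs were transcribed by stalled E. coli RNA polymerase and titrated with SNAP-549-labelled MS2 coat protein (0.7 or 1.5 nM, doubling to 3 µM), without and then with constant ligand, in 100 mM Tris-HCl pH 7.5, 80 mM KCl, 4 mM MgCl2, BSA, DTT, yeast tRNA and Tween-20. Apparent Kd is the median of filtered per-cluster curve fits to green signal normalised to red-channel RNA signal and control-cluster median Fmax.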

[1] = designed as: ON switch for flavin mononucleotide, no ligand
[2] = ligand present: flavin mononucleotide, designed as: ON switch for flavin mononucleotide
[3] = designed as: OFF switch for flavin mononucleotide, no ligand
[4] = ligand present: flavin mononucleotide, designed as: OFF switch for flavin mononucleotide

Sequence | apparent Kd [1] | apparent Kd [2] | apparent Kd [3] | apparent Kd [4]
AAUAACGGAGCUACAUGAGGAUCACCCAUGUACGGGUGAUCCUAGGAUAUGCCCGCAACUAUGUCGCAGAAGGAGGGUUGCCCA | 20.4 nM | 39.7 nM | – | –
CGGCUCUCAGGAUAUACCUCGGGUGGCCAACUGUUUCGUUUACAUGAGGAUCACCCAUGUAGAAGGGAGGGCAA | – | – | 49.7 nM | 27 nM
AAACAAACAACGCAGGAUAUGCAAAAACCCACAUGAGGAUCACCCAUGUCCCAACAACAAACAAAGCAGAAGGGCGAACAAACAAA | 105 nM | 55.4 nM | – | –
AUCCUGCGAGGAUAUACUUACUUUUUUUCAUUUGGUUGCGAACAUGAGGAUCACCCAUGUAGAAGGUGCAUAAC | – | – | 22.9 nM | 24.7 nM
CACAUGGUUACAGGAUAUGUUAGGUUGCAGUUGAUUGGUUAUUAAAAUAUUACAGAAGGGUAAGACAUGAGGAUCACCCAUGUG | 175 nM | 97.5 nM | – | –
GUGUAGAGAGGAUAUACAUGAGGAUCACCCAUGUGAAUAAGAUAGAAUAAGAUAAAGUGUAGAAGGCUUAGUGU | – | – | 33.5 nM | 25.9 nM
GUGCUUGUCGGAGGAUAUGGUUACAUGAGGAUCACCCAUGUUAUGCUUGGUUACUUGUUUAGUUUCCAGAAGGUCGAUUAGUUG | – | – | 61 nM | 145 nM
GGUGAAUGAACAUGAGGAUCACCCAUGUCCAGGAAACUGAAUGAGGAUAUCCAUAGCAAAGCUAUGGAGAAGGCAUGGGUCACC | 562 nM | 241 nM | – | –
AAGAAGUCAGGAUAUCCAGCUCGUCACUUGCGUGAUGAGUUGGAGAAGGGACAUGAGGAUCACCCAUGUAAAGC | – | – | 47.9 nM | 45.7 nM
AAGUAGAUCCGAGGAUAUACAAGCCGGAAACGGUACAUGAGGAUCACCCAUGUAGAAGGCGGAUCUACAGGUACUAAAGUACCA | – | – | 5.53 nM | 9.17 nM
AGUAACAGAGGAUAUACUAUUUUAUGUGUUUGUUAUUUUAAACAUGAGGAUCACCCAUGUAGAAGGCUGAAUAA | – | – | 21.8 nM | 24.1 nM
UGACCCUGGAUGAGUGUUUAGACAUGAGGAUCACCCAUGUCUGAGGAUAUGCGGCAUCAAUAACAGCAGAAGGCAGACUUGGGU | – | – | 133 nM | 41.2 nM
CUGGUUAGUCAGGAUAUCGUGUGGGUAAUUGUACGAGAAGGGACGACAUGAGGAUCACCCAUGUGGUCUUUGGG | – | – | 24.8 nM | 56.2 nM
GGUGCGUGUAAAGGAUAUAUGUACUGAGAGGACAUAGAAGGUUACAUGAGGAUCACCCAUGUAGGAAGCGAAAGUUAUCACGUG | – | – | 11.7 nM | 25.3 nM
AUCAGCUCGUCAGGAUAUACGUCACUGGGUCAGCAGUGUGGUAAGAUCACAUGAGGAUCACCCAUGUAGAAGGGACGAGCUGAU | – | – | 66.3 nM | 483 nM
AGAUCGAGUGUGAGGAUAUUGACCGGACGACCCAUCGAGAAGGCACAUGAGGAUCACCCAUGUGAUUCGGUUUA | – | – | 15.2 nM | 32.5 nM
ACAUUUUAUGCAGGAUAUUGACAUAUAUUUAAACAAGAAGGGCAUUACAUGAGGAUCACCCAUGUUAUAUUGGUAUAUAAGUUC | – | – | 17.4 nM | 14.8 nM
ACGCUUUGGGAGAAGGUACGUUAAUUUUUUUCCACAUGAGGAUCACCCAUGUAAGGAUAUCCCGUCGUUAAAUAGGCUACAGCA | – | – | 9.59 nM | 9.37 nM
AUCUAAGAAUUAAUUGUGACUGACAGAAGGCAAUAGUAUGUGACCGACAUGAGGAUCACCCAUGUUGAGGAUAUGUCUUGCUAC | – | – | 7.02 nM | 22.4 nM
CUCUUGUUAGGAUAUCAAACUGGCAGCGGAGCUGGCAGAAGUGAGAAGGGACAUGAGGAUCACCCAUGUAAGAA | – | – | 69.2 nM | 228 nM
UGUCGGAGCAGAGGAUAUUACAUGAGGAUCACCCAUGUAUGAUCCAAUAGCUGGAAACAGCAAUGUAAGAAGGCUGCUCCGACA | – | – | 291 nM | 8.48 nM
GGAUAGGACAGAGGAUAUACCGAUAGGAUCUACUAUCGAAUAAUCCUCACAUGAGGAUCACCCAUGUAGAAGGCUGUCCUAUCG | – | – | 21.3 nM | 143 nM
GGAUCUUGGGUCAGGAUAUGCUGGUAUUUUUGCCAGCAGAAGGGACAUGAGGAUCACCCAUGUUCUUGGUUUUG | – | – | 10.7 nM | 13.9 nM
CGGCGCUGUUGAGAGGAUAUGCGGUGAUGGACAUGAGGAUCACCCAUGUUAGCGAUAGCAUUACGGUAGAAGGCUCUACAGCUGC | 17.9 nM | 14.1 nM | – | –

Sequence | apparent Kd [1] | apparent Kd [2] | apparent Kd [3] | apparent Kd [4]
AACUGACAUGAGGAUCACCCAUGUCAGGAUAUGACUUCAAAAUAAAAAUAAAAUGAUGUCAGAAGGGACAUGAA | – | – | 13.3 nM | 12 nM
CGACUGUGAGGAUAUGGUGAGUAGUGCCUGAGCGCUGCUCACCAGAAGGCACAUGAGGAUCACCCAUGUAUGAC | – | – | 110 nM | 214 nM
UUCGGCGCAGGAUAUACAGUUUUGUGUUGAAUCGGCGCGGGACAUGAGGAUCACCCAUGUAGAAGGGUGUUGAA | – | – | 682 nM | 470 nM
GACCUAUAGGUAGGAUAUCAUUGCGAUUAGCUAUGAGAAGGACCACAUGAGGAUCACCCAUGUCCUCUAAUUAGCCAUUUGGUC | – | – | 380 nM | 1040 nM
CGCGAUGCGGUUGGCCCUGGGCGAGAGGAUAUGGGCAGCGAGACAUGAGGAUCACCCAUGUUUUCUCAGAAGGCUCGAGCAGGC | 181 nM | 17.1 nM | – | –
GGAGCCGGCACCGAGGAUAUUCAUAUUAAAACAUGAGGAUCACCCAUGUGGGCCAGAAGGCCUUGGGAGAAGGCGGAUCGGCUCG | 305 nM | 30 nM | – | –
UUCAAGGAAGGAUAUCUCGGCCCGGACAUGAGGAUCACCCAUGUUGUUUUUAGAUUCGUGAGAGAAGGUCUUAUAU | – | – | 38.8 nM | 26.5 nM
GUACCUUAUGAGAAGGCGAUCAUUAAACAUGAUCGAGGAUAUCAUGUAAACAUGAGGAUCACCCAUGUAUGGGUAUUAUGGUAC | 66.7 nM | 19.3 nM | – | –
GCCGGUUACACAGGAUAUCCCAUGUCGACGGCGACAUGAGGAUCACCCAUGUCCUGGACGGGUUAGGAGAAGGGUGUAAAAUGC | 110 nM | 51.8 nM | – | –
GGCUAGUCAGGAUAUACGAACAUGUCAAAAGACGUGAAGGGACAUGAGGAUCACCCAUGUAGAAGGGACUAGCA | – | – | 28 nM | 158 nM
CAUUUACAGGGAGGAUAUACAUGAGGAUCACCCAUGUCAUCAUAUGAUAUUUCUUUUGUAUGAGUGUAGAAGGCCCAACUACCA | – | – | 19.2 nM | 18.4 nM
CACGCAUGUGGAGGAUAUGCAGUUAACAUAAGCGCAGAAGGCCACAUGAGGAUCACCCAUGUCCAGCAUUAGCUGAUGUUGAUC | – | – | 385 nM | 195 nM
AGAAACUACGAGAAGGACAUGUGGUCCUUCAGUUACAUGAGGAUCACCCAUGUAGGAUAUCGUAGUUUCAGGAUCGUGAGAUCC | – | – | 42 nM | 12.5 nM
CAGAAGUCAGGAUAUGCAUGGCGGGACUUGCGUCGUGGCGUGCAGAAGGGACAUGAGGAUCACCCAUGUAAAGC | – | – | 50.9 nM | 51.2 nM
CAGAAGUCAGGAUAUGCAUGGCGGGACUUGCGUCGUGGCGUGCAGAAGGGACAUGAGGAUCACCCAUGUAAAGA | – | – | 52.5 nM | 62.4 nM
GUGGUACAUGAGGAUCACCCAUGUUAGGAUAUCGCGUGAGGUUUUACUUCCACACACACGAGAAGGGACGUCUU | – | – | 44.3 nM | 36.2 nM
UAUAUUUAUGUAGGAUAUGGUCUAUAAAAUAGACCAGAAGGACAUGAGGAUCACCCAUGUAUGAAAUUCCAUAAUUGCCGUGUA | – | – | 11.4 nM | 11.4 nM
GCUGGGUCAGGAUAUACAAGAUCGAAAGAUCAAAGAUUCGUACAUGAGGAUCACCCAUGUAGAAGGGACUGGGC | – | – | 23.4 nM | 31.7 nM
GUUUAGUGAGGAUAUGUGGCUUCGAUCGUGAGAUCGAGGCUACAGAAGGCACAUGAGGAUCACCCAUGUUCCUG | – | – | 16 nM | 64.3 nM
GAAUAAUUGAUCCUUUUUUAUUACAUGAGGAUCACCCAUGUGCAGGAUAUCGAUUGUUGUAGUUUCGAGAAGGGCAAGAACUGU | – | – | 187 nM | 280 nM
GUGCGAGCCACAGGAUAUCUACAGAUUUAUUGUAGAGAAGGGUGACCUCGUGCACCACAUGAGGAUCACCCAUGUAACUAGGCG | 30 nM | 48.2 nM | – | –
UGACGGAGCAGAGGAUAUACAUGAGGAUCACCCAUGUAAGAUCUCCAGGAAACUGGAGAUCAAAUGUAGAAGGCUGCUCCGUCA | – | – | 18.1 nM | 56 nM
AGUGGGCUAGGAUAUCGAUGAACUCACAUGAGGAUCACCCAUGUGUCUUCGGUGGGCUCACGAGAAGGAGUAAGUU | – | – | 17.6 nM | 23.2 nM
GUAGAGUAAGGAUAUGGAGAAUAGGAUAGAAUGGUUAGAAUCUAGAAGGUACAUGAGGAUCACCCAUGUAAUGU | – | – | 21.7 nM | 20.8 nM
